Experimental data reported in ChEMBL document CHEMBL3244161, “Azabicycloalkanes as analgetics. 3. Structure-activity relationships of 1-phenyl-6-azabicyclo[3.2.1]octanes and absolute stereochemistry of (+)-1-(3-hydroxyphenyl)-6-methyl-6-azabicyclo[3.2.1]octane and its 7-endo-methyl derivative” (J Med Chem, 1977).
Active and inactive are the calls of the source. The rule behind the calls is not given here.

Key:
[1] = (§1) Acute toxicity in sc dosed mouse; format: organism-based; conditions: in vivo
Mus musculus [2] = assay: Analgesic activity in mouse assessed as inhibition of AcOH-induced writhing up to 22.5 mg/kg, sc; format: functional, organism-based; parameters: dose 22.5 mg/kg
Oryctolagus cuniculus [3] = assay: Narcotic antagonist activity in iv dosed rabbit assessed as inhibition of morphine-induced respiratory depression; format: functional
How it was run: (§2)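 Rabbits given test compound iv; read-out is antagonism of morphine-induced respiratory depression; expressed as AD50 in mg/kg or as % antagonism at a fixed dose.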

Mus musculus [4] = assay: Analgesic activity in sc dosed mouse assessed as inhibition of AcOH-induced writhing; format: functional
Mus musculus [5] = assay: Analgesic activity in mouse assessed as inhibition of AcOH-induced writhing up to 10 mg/kg, sc; format: functional, organism-based; parameters: dose 10 mg/kg
Oryctolagus cuniculus [6] = assay: Narcotic antagonist activity in rabbit assessed as inhibition of morphine-induced respiratory depression at 5 mg/kg, iv; format: functional; how it was run: as §2
Oryctolagus cuniculus [7] = assay: Narcotic antagonist activity in rabbit assessed as inhibition of morphine-induced respiratory depression up to 1 mg/kg, iv; format: functional, organism-based; parameters: dose 1 mg/kg; how it was run: as §2
Rhesus monkey [8] = assay: Suppression of abstinence syndrome in morphine-dependent rhesus monkey at 8 mg/kg; format: functional, organism-based; parameters: dose 8 mg/kg; conditions: Macaca mulatta
Mus musculus [9] = assay: Analgesic activity in sc dosed mouse by hot-plate method; format: functional
Mus musculus [10] = assay: Analgesic activity in sc dosed mouse assessed as time duration of activity by hot-plate method; format: functional
Mus musculus [11] = assay: as §1; format: organism-based; conditions: in vivo
Rhesus monkey [12] = assay: Suppression of abstinence syndrome in morphine-dependent rhesus monkey at 5 mg/kg; format: functional, organism-based; parameters: dose 5 mg/kg; conditions: Macaca mulatta
Rhesus monkey [13] = assay: Narcotic antagonist activity in morphine-dependent rhesus monkey assessed as mild to moderate abstinence at 5 to 20 mg/kg; format: functional, organism-based; conditions: Macaca mulatta
How it was run: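 Compound given to nonwithdrawn morphine-dependent monkeys; scored as precipitation of abstinence syndrome, with severity graded from mild to severe over the stated dose range.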

Mus musculus [14] = assay: Analgesic activity in mouse by hot-plate method up to 100 mg/kg, sc; format: functional, organism-based; parameters: dose 100 mg/kg
[15] = Mus musculus, sc, read-out: ED50

Compound	LD50 [1]	AD50 (Oryctolagus cuniculus [3])	ED50 (Mus musculus [4]; [15])	also measured
O=C(O)C(=O)O.Oc1cccc(C23CCCC(C2)N(CCc2ccccc2)C3)c1 (racemic)	> 100 mg/kg	–	–	Activity (Mus musculus [2]): inactive
Cl.Oc1cccc(C23CCCC(C2)N(C/C=C/c2ccccc2)C3)c1 (racemic)	> 100 mg/kg	0.96 mg/kg	–	Activity (Mus musculus [2]): inactive
Cl.O=C(CCN1CC2(c3cccc(O)c3)CCCC1C2)c1ccccc1 (racemic)	184 mg/kg	–	10.1 mg/kg	–
Cl.O=C(CCCN1CC2(c3cccc(O)c3)CCCC1C2)c1ccccc1 (racemic)	> 100 mg/kg	–	5.2 mg/kg	–
Cl.O=C(CCCN1CC2(c3cccc(O)c3)CCCC1C2)c1ccc(F)cc1 (racemic)	> 100 mg/kg	–	2 mg/kg	–
CCN1C2CCCC(c3cccc(O)c3)(C2)C1C.Cl (racemic)	> 30 mg/kg	–	–	Activity (Mus musculus [2]): inactive
CCCN1C2CCCC(c3cccc(O)c3)(C2)C1C.Cl (racemic)	> 30 mg/kg	0.03 mg/kg	–	Activity (Mus musculus [2]): inactive
CCCCN1C2CCCC(c3cccc(O)c3)(C2)C1C.Cl (racemic)	> 30 mg/kg	–	–	Activity (Mus musculus [5]): inactive
CCCCCN1C2CCCC(c3cccc(O)c3)(C2)C1C.Cl (racemic)	36.7 mg/kg	–	1.5 mg/kg	inhibition (Oryctolagus cuniculus [6]): inactive
CCCCCCN1C2CCCC(c3cccc(O)c3)(C2)C1C.Cl (racemic)	25.4 mg/kg	–	0.27 mg/kg	inhibition (Oryctolagus cuniculus [7]): inactive
C=CCN1C2CCCC(c3cccc(O)c3)(C2)C1C.Cl (racemic)	> 30 mg/kg	0.17 mg/kg	22.5 mg/kg	–
Br.CC(C)=CCN1C2CCCC(c3cccc(O)c3)(C2)C1C (racemic)	> 30 mg/kg	0.086 mg/kg	15 mg/kg	–
C#CCN1C2CCCC(c3cccc(O)c3)(C2)C1C.Cl (racemic)	> 100 mg/kg	0.19 mg/kg	22.5 mg/kg	–
CC(=O)Oc1cccc(C23CCCC(C2)N(C)C3C)c1 (racemic)	–	–	–	Activity (Rhesus monkey [8]): inactive
Br.CC1N(C)C2CCCC1(c1cccc(O)c1)C2 (racemic; 8)	113 mg/kg	2.6 mg/kg	–	ED50 (Mus musculus [4]): 4.5 mg/kg; ED50 (Mus musculus [9]; [15]): 8 mg/kg; Time (Mus musculus [10]): 127 min
Br.CC1N(C)C2CCCC1(c1cccc(O)c1)C2 (racemic; 9)	–	–	4.9 mg/kg	LD50 (Mus musculus [11]): 113.5 mg/kg

Compound	LD50 [1]	AD50 (Oryctolagus cuniculus [3])	ED50 (Mus musculus [4]; [15])	also measured
CC1C2CCCC1(c1cccc(O)c1)CN2C (racemic; 13) [listing 1 of 2 here]	> 30 mg/kg	1.1 mg/kg	–	–
CC1C2CCCC1(c1cccc(O)c1)CN2C (racemic; 13) [listing 2 of 2 here]	–	–	–	Activity (Mus musculus [5]): inactive
Br.CC1C2CCCC1(c1cccc(O)c1)C(C)N2C (racemic; 14)	> 30 mg/kg	–	–	–
CC1C2CCCC1(c1cccc(O)c1)C(C)N2C (racemic; 14)	–	–	–	Activity (Mus musculus [5]): inactive
CC1C2CCCC1(c1cccc(O)c1)CN2C (racemic; 15) [listing 1 of 2 here]	–	0.18 mg/kg	–	–
CC1C2CCCC1(c1cccc(O)c1)CN2C (racemic; 15) [listing 2 of 2 here]	–	–	–	Activity (Mus musculus [5]): inactive
CC1C2CCCC1(c1cccc(O)c1)C(C)N2C (racemic; 16)	–	–	–	Activity (Mus musculus [5]): inactive
CC(=O)Oc1cccc(C23CCCC(C2)N(C)C3C)c1.Cl (single isomer, unassigned; (+))	–	–	2.4 mg/kg	LD50 (Mus musculus [11]): 129.5 mg/kg; ED50 (Mus musculus [9]): 3.6 mg/kg
CC(=O)Oc1cccc(C23CCCC(C2)N(C)C3C)c1.Cl (single isomer, unassigned; (-))	–	–	–	LD50 (Mus musculus [11]): 113.5 mg/kg
CC(=O)Oc1cccc(C23CCCC(C2)N(C)C3C)c1 (single isomer, unassigned; (-))	–	–	–	Activity (Mus musculus [2]): inactive; Activity (Rhesus monkey [12]): inactive; Activity (Rhesus monkey [13]): Active; Activity (Mus musculus [14]): inactive
COc1ccc2c3c1O[C@H]1[C@@H](O)C=C[C@H]4[C@@H](C2)N(C)CC[C@@]341.COc1ccc2c3c1O[C@H]1[C@@H](O)C=C[C@H]4[C@@H](C2)N(C)CC[C@@]341.O.O=P(O)(O)O.O=P(O)(O)O [CODEINE PHOSPHATE]	231 mg/kg	–	9.5 mg/kg	ED50 (Mus musculus [9]; [15]): 7.5 mg/kg
CCOC(=O)C1(c2ccccc2)CCN(C)CC1.Cl [MEPERIDINE HYDROCHLORIDE]	273 mg/kg	–	4.5 mg/kg	ED50 (Mus musculus [9]; [15]): 4.7 mg/kg
CN1CC[C@]23c4c5ccc(O)c4O[C@H]2[C@@H](O)C=C[C@H]3[C@H]1C5.Cl [MORPHINE HYDROCHLORIDE]	–	–	0.8 mg/kg	ED50 (Mus musculus [9]; [15]): 1.2 mg/kg
C=CCN1CC[C@]23c4c5ccc(O)c4O[C@H]2[C@@H](O)C=C[C@H]3[C@H]1C5.Cl [NALORPHINE HYDROCHLORIDE]	–	0.16 mg/kg	–	–
C=CCN1CC[C@]23c4c5ccc(O)c4O[C@H]2C(=O)CC[C@@]3(O)[C@H]1C5.Cl [NALOXONE HYDROCHLORIDE]	–	0.0044 mg/kg	–	–
CC(C)=CCN1CCC2(C)c3cc(O)ccc3CC1C2C.Cl (stereo unspecified) [PENTAZOCINE HYDROCHLORIDE]	190 mg/kg	1.5 mg/kg	4.5 mg/kg	ED50 (Mus musculus [9]; [15]): 12.3 mg/kg
